Assay [1] concerns HT-29. Kind of assay: Cytotoxicity against c-Met-dependent human HT-29 cells assessed as growth inhibition after 72 hrs by MTT assay. The note with it: HT-29, 72 h. (Formazan colour is commonly taken as a measure of viable cells.)
Assay [2] deals with SMMC-7721. Kind of assay: Cytotoxicity against c-Met-dependent human SMMC7721 cells assessed as growth inhibition after 72 hrs by MTT assay. The note with it: SMMC-7721, 72 h. Format: functional, cell-based. In a few lines:
(§1)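 Cells grown in MEM with 10% FBS. About 4×10³ cells/well were seeded and incubated 24 h at 37 °C, 5% CO₂, then exposed to compound for 72 h. MTT was added (terminal 5 µg/mL) for 4 h at 37 °C, and formazan was dissolved in DMSO. IC50 is the mean of three determinations.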

For assay [3], the target named is Platelet-derived growth factor receptor alpha (Homo sapiens, UniProt P16234). Kind of assay: Inhibition of PDGFRalpha (unknown origin) using poly (Glu, Tyr) 4:1 as substrate after 30 mins by HTRF assay. Summed up: (§2)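 HTRF kinase assay on plates precoated with 20 µg/mL poly(Glu,Tyr) 4:1. ATP (10 mM solution) in 50 mM HEPES pH 7.0 buffer with DTT, MgCl₂, MnCl₂ and 0.1% NaN₃. Compound in 1% DMSO; reaction started with purified kinase and run 30 min at 25 °C. Stopped with Streptavidin-XL665 plus TK antibody cryptate and read at 320/615. Inhibition relative to enzyme and no-enzyme controls; IC50 from the inhibition curves.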
In general terms: In TR-FRET formats the signal depends on donor and acceptor labels being close together.

Assay [4] concerns the target Epidermal growth factor receptor (Homo sapiens, UniProt P00533). In words: Inhibition of EGFR (unknown origin) using poly (Glu, Tyr) 4:1 as substrate after 30 mins by HTRF assay. In a few lines: as §2
Assay [5] in a line: Cytotoxicity against c-Met-independent human H460 cells assessed as growth inhibition after 72 hrs by MTT assay. The note with it: NCI-H460, 72 h.
For assay [6], the system named is A549. In words: Cytotoxicity against c-Met-dependent human A549 cells assessed as growth inhibition after 72 hrs by MTT assay. The note with it: A549, 72 h.
The target in assay [7] is Hepatocyte growth factor receptor (Homo sapiens, UniProt P08581). In words: Inhibition of c-Met (unknown origin) using poly (Glu, Tyr) 4:1 as substrate after 30 mins by HTRF assay.
Assay [8] can be described thus: Cytotoxicity against c-Met-dependent human U87MG cells assessed as growth inhibition after 72 hrs by MTT assay. The note with it: U-87 MG. It counts as functional, cell-based, U-87MG ATCC. In a few lines:
as §1

Assay [9] concerns the target T1, Receptor-type tyrosine-protein kinase FLT3 (Homo sapiens, UniProt P36888).
T1 sequence (P36888 whole entry): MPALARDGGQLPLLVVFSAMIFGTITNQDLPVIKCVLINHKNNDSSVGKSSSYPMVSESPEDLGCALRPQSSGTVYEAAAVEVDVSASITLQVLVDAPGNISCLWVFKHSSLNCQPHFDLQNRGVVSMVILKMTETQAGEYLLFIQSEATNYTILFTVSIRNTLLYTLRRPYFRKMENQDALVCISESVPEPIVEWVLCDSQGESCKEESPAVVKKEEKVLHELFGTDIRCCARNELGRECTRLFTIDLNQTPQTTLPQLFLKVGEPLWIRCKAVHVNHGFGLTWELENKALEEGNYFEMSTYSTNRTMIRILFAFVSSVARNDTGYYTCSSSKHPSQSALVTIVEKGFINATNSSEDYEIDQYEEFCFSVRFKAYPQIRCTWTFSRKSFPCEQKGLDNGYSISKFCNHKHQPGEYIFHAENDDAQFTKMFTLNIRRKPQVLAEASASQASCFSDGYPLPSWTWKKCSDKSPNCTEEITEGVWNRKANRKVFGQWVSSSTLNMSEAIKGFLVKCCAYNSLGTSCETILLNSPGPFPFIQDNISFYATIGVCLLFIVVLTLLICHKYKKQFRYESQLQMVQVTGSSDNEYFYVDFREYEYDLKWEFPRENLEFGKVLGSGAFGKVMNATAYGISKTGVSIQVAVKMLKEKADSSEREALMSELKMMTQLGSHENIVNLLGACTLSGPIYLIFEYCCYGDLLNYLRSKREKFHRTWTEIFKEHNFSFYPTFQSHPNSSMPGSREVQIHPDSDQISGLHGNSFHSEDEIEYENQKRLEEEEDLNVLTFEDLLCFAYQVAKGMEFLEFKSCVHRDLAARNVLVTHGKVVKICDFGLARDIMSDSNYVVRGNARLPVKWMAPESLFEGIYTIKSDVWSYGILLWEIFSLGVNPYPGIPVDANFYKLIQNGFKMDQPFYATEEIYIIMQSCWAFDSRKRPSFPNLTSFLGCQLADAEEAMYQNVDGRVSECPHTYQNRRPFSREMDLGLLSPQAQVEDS
In words: Inhibition of Flt-3 (unknown origin) using poly (Glu, Tyr) 4:1 as substrate after 30 mins by HTRF assay. In a few lines:
as §2

Assay [10] concerns the target Mast/stem cell growth factor receptor Kit (Homo sapiens, UniProt P10721). In words: Inhibition of c-Kit (unknown origin) using poly (Glu, Tyr) 4:1 as substrate after 30 mins by HTRF assay. In a few lines: as §2
For assay [11], the system named is MKN-45. Kind of assay: Cytotoxicity against c-Met-dependent human MKN45 cells assessed as growth inhibition after 72 hrs by MTT assay. The note with it: MKN-45, 72 h.
Assay [12] deals with Vascular endothelial growth factor receptor 2 (Homo sapiens, UniProt P35968). Kind of assay: Inhibition of VEGFR-2 (unknown origin) using poly (Glu, Tyr) 4:1 as substrate after 30 mins by HTRF assay. Summed up:
as §2

In ChEMBL document CHEMBL2385045, “Discovery of novel 4-(2-fluorophenoxy)quinoline derivatives bearing 4-oxo-1,4-dihydrocinnoline-3-carboxamide moiety as c-Met kinase inhibitors” (Bioorg Med Chem, 2013) one finds IC50 data, which are given here for one compound.

Where only a bound is given, the exact number is not on record here.

The IC50 is the concentration needed to halve the response being measured.

On to `COc1cc2c(Oc3ccc(NC(=O)c4nn(-c5ccccc5C(F)(F)F)c5ccccc5c4=O)cc3F)ccnc2cc1OCCCN1CCCC1`, for which the IC50 in assay [1] is 110 nM; in [2], 250 nM; in assay [3], 27.3 nM; in assay [4], greater than 10000 nM; in assay [5], 55 nM; in assay [6], 35 nM. Moreover, the IC50 was determined as 0.59 nM in assay [7]; 350 nM in [8]; 8.5 nM in assay [9]; 3.9 nM in assay [10]; 22 nM in assay [11]; 15.4 nM in assay [12].
